Assay results taken from ChEMBL document CHEMBL1275449, “Potent in vitro antifungal activities of naturally occurring acetylenic acids” (Antimicrob Agents Chemother, 2008).
In brackets after ≈: the same amount, converted by molar mass. Activity calls are given as the source filed them. No cut-off for these calls is given here.

What was measured:
Candida parapsilosis [1] = assay: Antifungal activity against Candida parapsilosis ATCC 22019 at 16.5 uM after 48 hrs by CLSI method; format: functional, organism-based
Summary of the method: (§1)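 Yeast suspensions made from 3-5 colonies off 24-72 h SD agar plates in saline. They were diluted by OD630 standard curve in RPMI 1640 (0.2% dextrose, 0.03% glutamine, 0.165 M MOPS, pH 7.0) to 1.5 × 10³ CFU/ml. Twofold dilutions (11 concentrations, 20% DMSO-saline) run in duplicate. OD530 read before and after 35°C, 48 h. Line values are top test concentrations; no-growth endpoints give MIC/MFC.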

Trichophyton rubrum [2] = assay: Antifungal activity against Trichophyton rubrum ATCC MYA-4438 by CLSI method; format: functional, organism-based
Summary of the method: (§2)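 Growth scraped from 1- to 6-week-old potato dextrose slants and filtered through Miracloth. Diluted in 5% Alamar blue-RPMI 1640 (MOPS pH 7.0) to 2.7 × 10⁴ CFU/ml. Eleven twofold dilutions in duplicate. Fluorescence at 544 nm excitation/590 nm emission read before and after 35°C, 5 days. IC50 fitted from percent growth. MIC taken as no detectable growth; MFC from clear or blue wells plated on PD agar.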

[3] = test system: Trichophyton mentagrophytes; assay: Antifungal activity against Trichophyton mentagrophytes ATCC 9533 by CLSI method; format: functional, organism-based; summary of the method: as §2
[4] = test system: Trichophyton mentagrophytes; assay: Antifungal activity against Trichophyton mentagrophytes ATCC MYA-4439 by CLSI method; format: functional, organism-based; summary of the method: as §2
Cryptococcus neoformans [5] = assay: Antifungal activity against Cryptococcus neoformans ATCC 66031 after 72 hrs by CLSI method; format: functional, organism-based; conditions: ATCC 66031, 72 h
Summary of the method: (§3)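 SD broth replaced RPMI because growth in RPMI was poor; other CLSI conditions were kept. Inoculum was 1.5 × 10³ CFU/ml from colonies on SD agar, checked by plating. Twofold serial dilutions (11 concentrations) in 20% DMSO-saline were tested in duplicate. OD530 was read before and after incubation at 35°C for 72 h. Percent growth gave IC50; the MIC is the lowest concentration with no detectable growth.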

Cryptococcus neoformans [6] = assay: Antifungal activity against Cryptococcus neoformans ATCC 90113 after 72 hrs by CLSI method; format: functional, organism-based; conditions: ATCC 90113, 72 h; summary of the method: as §3
Candida tropicalis = assay: Antifungal activity against Candida tropicalis ATCC 750 after 48 hrs by CLSI method; format: functional, organism-based; conditions: ATCC 750, 48 h; summary of the method: as §1
Candida parapsilosis [7] = assay: Antifungal activity against Candida parapsilosis ATCC 22019 after 48 hrs by CLSI method; format: functional, organism-based; conditions: Lodderomyces parapsilosis, ATCC 22019, 48 h; summary of the method: as §1
Pichia kudriavzevii = assay: Antifungal activity against Candida krusei ATCC 6258 after 48 hrs by CLSI method; format: functional, organism-based; conditions: ATCC 6258, 48 h
Summary of the method: (§4)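 Candida inocula came from 24–72-h SD agar colonies suspended in saline. They were diluted by OD630 standard curve into RPMI 1640 (0.2% dextrose, 0.03% glutamine, 0.165 M MOPS, pH 7.0) to 1.5 × 10³ CFU/ml. Compounds were run as 11 twofold dilutions in 20% DMSO-saline, in duplicate, at 35°C for 48 h, with OD530 read before and after. Percent growth at the top concentration, IC50, MIC, and MFC (SD agar plating) were derived.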

Nakaseomyces glabratus = assay: Antifungal activity against Candida glabrata ATCC 90030 after 48 hrs by CLSI methodCandida glabrata; format: functional, organism-based; conditions: ATCC 90030, 48 h; summary of the method: as §4
Candida albicans [8] = assay: Antifungal activity against Fluconazole resistant Candida albicans clinical isolate 17 after 48 hrs by CLSI method; format: functional, organism-based
Summary of the method: (§5)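 CLSI broth microdilution. Colonies from 24–72 h SD agar suspended in saline and sized by OD630 standard curve. Inoculum 1.5 × 10³ CFU/ml (final) in RPMI 1640 (0.2% dextrose, 0.03% glutamine, 0.165 M MOPS, pH 7.0). Twofold dilutions (11 levels) from 20% DMSO-saline, in duplicate. 35°C for 48 h, OD530 read before and after. IC50 fitted from % growth. MIC: no detectable growth. MFC: subculture onto SD agar.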

Aspergillus fumigatus [9] = assay: Antifungal activity against Aspergillus fumigatus ATCC 204305 at 16.5 uM after 48 hrs by CLSI method; format: functional, organism-based
Candida albicans [10] = assay: Antifungal activity against Fluconazole resistant Candida albicans clinical isolate 1 after 48 hrs by CLSI method; format: functional, organism-based; summary of the method: as §5
Aspergillus fumigatus [11] = assay: Antifungal activity against Aspergillus fumigatus ATCC 90906 at 16.5 uM after 48 hrs by CLSI method; format: functional, organism-based
Aspergillus flavus = assay: Antifungal activity against Aspergillus flavus ATCC 204304 at 16.5 uM after 48 hrs by CLSI method; format: functional, organism-based
Candida albicans [12] = assay: Antifungal activity against Candida albicans ATCC 200955 after 48 hrs by CLSI method; format: functional, organism-based; conditions: ATCC 200955, 48 h; summary of the method: as §5
Aspergillus niger = assay: Antifungal activity against Aspergillus niger ATCC 16404 at 16.5 uM after 48 hrs by CLSI method; format: functional, organism-based
Candida albicans [13] = assay: Antifungal activity against Candida albicans ATCC 90028 after 48 hrs by CLSI method; format: functional, organism-based; conditions: ATCC 90028, 48 h; summary of the method: as §5
[14] = test system: Trichophyton mentagrophytes; assay: Antifungal activity against Trichophyton mentagrophytes ATCC MYA-4439 at 16.5 uM after 5 days by CLSI method; format: functional, organism-based
Candida albicans [15] = assay: Antifungal activity against Candida albicans ATCC 32354 after 48 hrs by CLSI method; format: functional, organism-based; conditions: ATCC 32354, 48 h; summary of the method: as §5
[16] = test system: Trichophyton mentagrophytes; assay: Antifungal activity against Trichophyton mentagrophytes ATCC 9533 at 16.5 uM after 5 days by CLSI method; format: functional, organism-based
Trichophyton rubrum [17] = assay: Antifungal activity against Trichophyton rubrum ATCC MYA-4438 at 16.5 uM after 5 days by CLSI method; format: functional, organism-based
Trichophyton rubrum [18] = assay: Antifungal activity against Trichophyton rubrum ATCC 10218 at 16.5 uM after 5 days by CLSI method; format: functional, organism-based
Candida albicans [19] = assay: Antifungal activity against Candida albicans ATCC 14053 after 48 hrs by CLSI method; format: functional, organism-based; conditions: ATCC 14053, 48 h; summary of the method: as §5
Candida albicans [20] = assay: Antifungal activity against Candida albicans ATCC 60193 after 48 hrs by CLSI method; format: functional, organism-based; conditions: ATCC 60193, 48 h; summary of the method: as §5
Aspergillus fumigatus [21] = assay: Antifungal activity against Aspergillus fumigatus ATCC 90906 after 48 h by CLSI method; conditions: ATCC 90906, 48 h

CC[C@H](C)C[C@H](C)CCCCCCCCC(=O)N[C@H]1C[C@@H](O)[C@@H](NCCN)NC(=O)[C@@H]2[C@@H](O)CCN2C(=O)[C@H]([C@H](O)CCN)NC(=O)[C@H]([C@H](O)[C@@H](O)c2ccc(O)cc2)NC(=O)[C@@H]2C[C@@H](O)CN2C(=O)[C@H]([C@@H](C)O)NC1=O [CASPOFUNGIN]
Activity (Candida parapsilosis [1]): inactive | IC50 (Trichophyton rubrum [2]): 60 nM | MIC (Trichophyton rubrum [2]): 0.1 µM (≈ 0.109 µg/mL) | IC50 [3]: 300 nM | IC50 [4]: 200 nM | IC50 (Cryptococcus neoformans [5]): 100 nM | MFC (Cryptococcus neoformans [5]): 1 µM (≈ 1.09 µg/mL) | MIC (Cryptococcus neoformans [5]): 0.5 µM (≈ 0.547 µg/mL) | IC50 (Cryptococcus neoformans [6]): 400 nM | MFC (Cryptococcus neoformans [6]): 2.1 µM (≈ 2.3 µg/mL) | MIC (Cryptococcus neoformans [6]): 1 µM (≈ 1.09 µg/mL) | IC50 (Candida tropicalis): 60 nM | MFC (Candida tropicalis): 0.26 µM (≈ 0.284 µg/mL) | MIC (Candida tropicalis): 0.1 µM (≈ 0.109 µg/mL) | IC50 (Candida parapsilosis [7]): 200 nM | MIC (Candida parapsilosis [7]): 0.5 µM (≈ 0.547 µg/mL) | IC50 (Pichia kudriavzevii): 100 nM | MFC (Pichia kudriavzevii): 1 µM (≈ 1.09 µg/mL) | MIC (Pichia kudriavzevii): 0.4 µM (≈ 0.437 µg/mL) | IC50 (Nakaseomyces glabratus): 50 nM | MFC (Nakaseomyces glabratus): 0.26 µM (≈ 0.284 µg/mL) | MIC (Nakaseomyces glabratus): 0.13 µM (≈ 0.142 µg/mL) | IC50 (Candida albicans [8]): 40 nM | MFC (Candida albicans [8]): 0.26 µM (≈ 0.284 µg/mL) | MIC (Candida albicans [8]): 0.13 µM (≈ 0.142 µg/mL) | Activity (Aspergillus fumigatus [9]): inactive | IC50 (Candida albicans [10]): 50 nM | MFC (Candida albicans [10]): 0.26 µM (≈ 0.284 µg/mL) | MIC (Candida albicans [10]): 0.1 µM (≈ 0.109 µg/mL) | Activity (Aspergillus fumigatus [11]): inactive | Activity (Aspergillus flavus): inactive | IC50 (Candida albicans [12]): 50 nM | MFC (Candida albicans [12]): 0.13 µM (≈ 0.142 µg/mL) | MIC (Candida albicans [12]): 0.13 µM (≈ 0.142 µg/mL) | Activity (Aspergillus niger): inactive | IC50 (Candida albicans [13]): 60 nM | MFC (Candida albicans [13]): 0.26 µM (≈ 0.284 µg/mL) | MIC (Candida albicans [13]): 0.19 µM (≈ 0.208 µg/mL) | Activity [14]: inactive | IC50 (Candida albicans [15]): 70 nM | MFC (Candida albicans [15]): 1.03 µM (≈ 1.13 µg/mL) | MIC (Candida albicans [15]): 0.13 µM (≈ 0.142 µg/mL) | Activity [16]: inactive | Activity (Trichophyton rubrum [17]): inactive | Activity (Trichophyton rubrum [18]): inactive | IC50 (Candida albicans [19]): 50 nM | MFC (Candida albicans [19]): 0.26 µM (≈ 0.284 µg/mL) | MIC (Candida albicans [19]): 0.1 µM (≈ 0.109 µg/mL) | IC50 (Candida albicans [20]): 30 nM | MFC (Candida albicans [20]): 0.52 µM (≈ 0.569 µg/mL) | MIC (Candida albicans [20]): 0.1 µM (≈ 0.109 µg/mL) | IC50 (Aspergillus fumigatus [21]): 200 nM | MIC (Aspergillus fumigatus [21]): 16.5 µM (≈ 18 µg/mL)
